# TRPC6 act – activators of mouse TRPC6 channel | HEK293-TRPC6 membrane potential dye fluorescence; active compounds read high | B-score at 10 µM | 310,000 tested, 0.13% active | AID 2550;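 active = B-score of the integrated fluorescence ratio above library mean plus 3 SD, and starting fluorescence ratio within library mean plus 5 SD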;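 note: higher score means more depolarization so channel activation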
# TRPC4 act – TRPC4 (mouse) channel activation | Q9QUQ5 | HEK293 TRPC4beta/mu-opioid, Fluo4 calcium fluorescence; active compounds read high | 310,000 tested, 0.49% active | B-score at 10 µM | AID 2237;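 active = B-score above 5 SD of library B-scores, and initial fluorescence ratio not above library mean plus 5 SD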;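 note: positive B-score marks a calcium rise read as TRPC4 activation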
#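 System: HEK293 cells stably co-expressing mouse TRPC4beta and mu-opioid receptor; Schedule: Fluo4 dye loading 45 min at room temperature, 110 s recording; Detection: Fluo4 fluorescence, kinetic; Evaluation: B-scored integrated calcium fluorescence ratio; Controls: buffer (low) and maximal DAMGO (high).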
# TRPC6 inh – mouse TRPC6 channel inhibition; HEK293-TRPC6, membrane potential dye, ACh-evoked depolarization; active compounds read low; B-score at 10 µM; 310,000 tested, 1.1% active; AID 2553;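 active = B-score under library mean minus 3 SD, initial fluorescence not abnormally high, positive integrated signal ratio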;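 note: B-score derived from integrated fluorescence ratio over the kinetic read; more negative B-score means stronger inhibition of depolarization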
# TRPC4 block – blocks the mouse TRPC4 cation channel; B-score at 10 µM; AID 2247; HEK293 TRPC4beta/mu-opioid, DAMGO-evoked Fluo4 calcium flux; active compounds read low; Q9QUQ5; 300,000 tested, 0.39% active;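 active = B-score over 3 SD under the library average, no early fluorescence shift, positive overall ratio signal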
#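 Material: HEK293 cells with stable TRPC4beta plus mu-opioid receptor expression / Probe or stimulus: DAMGO in two steps, submaximal then maximal / Compound: single concentration per test compound / Technique: kinetic Fluo4 fluorescence imaging of calcium influx / Read-out: per-well B score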
# TRPC4 potent – allosteric potentiators of mouse TRPC4 channel; HEK293 TRPC4beta/mu-opioid, DAMGO EC20, Fluo-4 Ca2+ flux; active compounds read high; Q9QUQ5; 310,000 tested, 0.42% active; B-score at 10 µM; AID 2227;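 active = B-score of calcium response area above 5 SD of library B-scores, with initial fluorescence ratio within 5 SD of library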;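 note: B-score of integrated fluorescence ratio over time as area under calcium response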
# An asterisk follows results filed as active; i = inactive. Rows were chosen to be rich in hits. Some 2.3% of all compounds tested hit in one or more screens of this group.
SMILES,TRPC6 act,TRPC4 act,TRPC6 inh,TRPC4 block,TRPC4 potent
COc1ccc(N2CCN(C(=O)C3CCN(S(=O)(=O)c4ccc5c(c4)oc(=O)n5C)CC3)CC2)cc1,i,i,i,i,i
CN1CCN(c2ccc(Cl)cc2NC(=O)c2ccc(S(=O)(=O)N3CCCCCC3)cc2)CC1,i,i,i,i,i
NC(=O)c1sc(=S)n2c1[nH]c(=O)c1sccc12,i,i,i,i,10*
CCOC(=O)c1nnc(-c2ccccc2)nc1NCc1ccccc1,i,i,i,i,i
Cc1ccc2nc(-c3ccccn3)c(NC3CCCC3)n2c1,i,i,i,-6*,i
Cc1ccc(-n2cc(CNCCCn3cccn3)c(-c3cccc(C)c3)n2)cc1,i,43*,i,i,i
c1ccc(CCN=C2CCCc3c2[nH]c2ccccc32)cc1,i,155*,i,i,i
Cc1ccc(C(C)C)cc1OCCCCN1CCCC1,i,i,i,i,26*
O=c1c2cc(Cl)ccc2nc(-c2ccc([N+](=O)[O-])cc2)n1O,i,45*,i,i,i
CCN(CC)CC(=O)N1c2ccccc2Sc2ccccc21,i,i,i,i,i
CCCSc1cc(=O)n(-c2ccc(F)cc2)nc1C(=O)OCC,i,i,i,i,i
CCOC(=O)C1CCN(c2nc3ccccc3nc2C(C#N)C(=O)OC(C)COC)CC1 (stereo not drawn),i,i,i,i,i
Cc1ccc2cc(CN(CCCN3CCOCC3)C(c3nnnn3Cc3ccco3)C(C)C)c(=O)[nH]c2c1C (stereo not drawn),i,i,i,-9*,i
Cc1cccc(C)c1OCCCCN1CCNCC1,i,i,i,i,i
CN(CCc1nc2ccc(Cl)cc2[nH]1)Cc1nc(CC2CC2)no1,i,105*,i,i,i
CCOc1cccc(OCCCCn2ccnc2)c1,i,43*,i,i,i
Cc1cc(OCc2cc(C(=O)NCCN3CCCCC3CO)no2)cc(C)c1Cl (stereo not drawn),i,i,i,-7*,i
S=C(NC1CCCCC1)N1CCN(C/C=C/c2ccccc2)CC1,i,i,i,i,i
O=C(Nc1ccccc1)Oc1ccc[nH]c1=O,i,i,i,i,i
COc1ccc(NC(C)C(=O)N/N=C/c2ccccc2OCc2cccc(Br)c2)cc1 (stereo not drawn),i,i,i,i,i
O/N=C/Cc1[nH]c2ccccc2c1-c1ccccc1,i,i,i,-5*,i
COc1ccc(C(OCC(O)CNCCc2ccccc2)c2ccc(OC)cc2)cc1 (stereo not drawn),i,i,i,i,i
Cc1cc(/C=N/NC(=O)c2cccc([N+](=O)[O-])c2)c(C)n1-c1ccc(Cl)cc1Cl,i,i,i,-6*,i
c1ccc(-c2cn(-c3ccccc3)c3ncnc(N4CCCCC4)c23)cc1,i,i,i,i,i
Cc1ncc([N+](=O)[O-])n1CC(=O)Nc1cccc(C(F)(F)F)c1,i,i,i,i,i
SMILES,TRPC6 act,TRPC4 act,TRPC6 inh,TRPC4 block,TRPC4 potent
CC1C(=O)N(Cc2ccccc2F)c2ccccc2N1C(=O)c1c(F)cccc1F (stereo not drawn),i,i,i,i,10*
COc1ccc2c(Cl)c(-c3nnc(SCC(N)=O)n3C)sc2c1,i,i,i,i,i
Cc1ccc(C)c(CS(=O)(=O)c2cn(CC(=O)N3CCC(C)CC3)c3ccccc23)c1,i,i,i,i,i
CSc1nc(NCCCN(C)C)c2c3c(sc2n1)CN(C)CC3,i,i,-7.8*,i,i
COc1ccc(F)cc1CN1CCN(C(=O)CCC(=O)Nc2nnc(C(C)C)s2)CC1,i,69*,i,i,i
c1ccc2cc(OCCCn3ccnc3)ccc2c1,i,53*,i,i,11*
CCOC(=O)C1(CCOc2ccccc2)CCN(Cc2cccn2-c2cccnc2)CC1,i,116*,i,i,i
